From ChEMBL document CHEMBL1138035, “Antitumor agents. 250. Design and synthesis of new curcumin analogues as potential anti-prostate cancer agents” (J Med Chem, 2006)
pIC50: −log10 of the molar value.

How the values were obtained:
[1] = system: LNCaP; assay: Cytotoxicity against human LNCaP cell line; format: functional, cell-based
[2] = system: PC-3; assay: Cytotoxicity against human PC3 cell line; format: functional, cell-based; conditions: for pIC50: Homo sapiens, PC-3, read-out: IC50
[3] = target: T1, Androgen receptor (Homo sapiens) (UniProt P10275); assay: Antiandrogenic activity against human LNCaP cell line by AR transactivation assay in presence of […] at 5 uM; format: functional, cell-based
T1 sequence (whole entry): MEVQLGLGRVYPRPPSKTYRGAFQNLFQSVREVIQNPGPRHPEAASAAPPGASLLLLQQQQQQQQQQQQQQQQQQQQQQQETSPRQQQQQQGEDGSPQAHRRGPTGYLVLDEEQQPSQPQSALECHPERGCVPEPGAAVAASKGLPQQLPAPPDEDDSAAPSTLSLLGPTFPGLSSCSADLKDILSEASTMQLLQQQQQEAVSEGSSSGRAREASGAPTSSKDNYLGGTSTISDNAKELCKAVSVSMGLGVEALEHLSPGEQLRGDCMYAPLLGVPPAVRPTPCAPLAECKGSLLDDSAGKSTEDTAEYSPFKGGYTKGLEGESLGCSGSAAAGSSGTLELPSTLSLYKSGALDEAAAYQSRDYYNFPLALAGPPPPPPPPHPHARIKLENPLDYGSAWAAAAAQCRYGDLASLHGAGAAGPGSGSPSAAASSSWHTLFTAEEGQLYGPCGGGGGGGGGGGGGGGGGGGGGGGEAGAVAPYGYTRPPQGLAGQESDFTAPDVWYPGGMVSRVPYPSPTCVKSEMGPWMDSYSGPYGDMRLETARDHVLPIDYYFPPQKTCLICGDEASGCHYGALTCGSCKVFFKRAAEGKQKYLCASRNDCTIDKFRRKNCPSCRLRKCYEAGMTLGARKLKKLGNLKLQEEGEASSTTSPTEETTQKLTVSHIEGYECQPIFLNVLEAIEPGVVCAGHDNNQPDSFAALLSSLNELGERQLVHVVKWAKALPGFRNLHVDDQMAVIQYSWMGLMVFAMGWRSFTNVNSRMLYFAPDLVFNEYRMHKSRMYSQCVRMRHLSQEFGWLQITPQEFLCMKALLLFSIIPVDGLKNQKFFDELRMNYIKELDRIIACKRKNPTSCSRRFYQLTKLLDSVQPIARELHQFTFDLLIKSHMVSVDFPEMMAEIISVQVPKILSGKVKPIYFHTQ
In short: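 LNCaP cells (endogenous mutant AR), kept in RPMI with 10% fetal calf serum and antibiotics, were plated 48 h before transfection. They were transfected for 5 h (SuperFect) with MMTV-luciferase reporter plus pRL-SV40 internal control, then moved to RPMI with 10% charcoal dextran-stripped serum. After 24 h, cells got 1 nM DHT plus compound for 24 h. Read-out was dual luciferase normalized to the internal control, as % of DHT-alone transactivation.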

[4] = target: T1, Androgen receptor (Homo sapiens); assay: Antiandrogenic activity against human PC3 cell line transfected with wild-type AR by AR transactivation assay in presence of […] at 5 uM; format: functional, cell-based; conditions: PC-3
In short: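 PC-3 host cells (no functional AR), kept in DMEM with 10% fetal calf serum and antibiotics, were plated 24 h before transfection. They were transfected for 5 h (SuperFect) with wild-type AR plasmid pSG5AR, MMTV-luciferase reporter and pRL-SV40 control, then moved to DMEM with 10% charcoal-stripped serum. After 24 h, cells got 1 nM DHT plus compound for 24 h. Dual-luciferase signal was normalized to the internal control and given as % of DHT-only.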

[5] = system: PC-3; assay: Inhibition of growth of human PC3 cell line at 20 ug/ml; format: functional
In short: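 Growth assay in human prostate cancer cells (LNCaP in RPMI, PC-3 in DMEM, each with 10% fetal calf serum and antibiotics). Cells were exposed to compound for 2 days. Value is % inhibition of cell growth at 20 μg/ml. Variation between replicate experiments was ≤5%.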

Compound	pIC50 [1]	pIC50 [2]	Activity [3] [%]	Activity [4] [%]	inhibition at 20 µg/mL [5] [%]	IC50 ([2]; pc-3) [µM]
COc1cc(OC)c(OC)cc1/C=C/C(O)=C/C(C)=O	4.90	4.98				
CCOC(=O)CC/C(C(=O)/C=C/c1ccc(OC2CCCCO2)c(OC)c1)=C(O)\C=C\c1ccc(OC2CCCCO2)c(OC)c1 (configuration not stated)	5.38	4.91				
COc1ccc(/C=C/C(O)=C/C(=O)/C=C/c2ccc(OC)c(OC)c2)cc1O	5.32	5.26				
COc1ccc(/C=C/C(O)=C/C(C)=O)c(OC)c1OC	5.24	5.11				
CCOC(=O)CC/C(C(=O)/C=C/c1ccc(O)c(OC)c1)=C(O)\C=C\c1ccc(O)c(OC)c1	5.82	5.29	4	13		
COc1cc(/C=C/C(=O)/C=C/c2ccc(O)c(OC)c2)ccc1O	5.85	5.62				
COc1cc(/C=C/C(=O)CC(=O)/C=C/c2ccc(O)c(OC)c2)ccc1O [CURCUMIN]	5.42	5.11				
CCO/C(O)=C/C=C(C(=O)/C=C/c1ccc(O)c(OC)c1)C(=O)/C=C/c1ccc(O)c(OC)c1	5.15	4.93				
CCNC(=O)/C=C/C(C(=O)/C=C/c1ccc(OC)c(OC)c1)=C(O)\C=C\c1ccc(OC)c(OC)c1	6.22	5.92				
CCOC(=O)CCC(F)(C(=O)/C=C/c1ccc(OC2CCCCO2)c(OC)c1)C(=O)/C=C/c1ccc(OC2CCCCO2)c(OC)c1 (configuration not stated)	5.14	5.20				
COc1ccc(/C=C/C(O)=C/C(C)=O)cc1OC	5.18	5.15				
COc1ccc(/C=C/C(=O)/C=C/c2ccc(OC)cc2OC)c(OC)c1	4.66	4.73				
COc1ccc(/C=C/C(=O)C(C)C(=O)/C=C/c2ccc(OC)c(OC)c2)cc1OC	5.24	5.46				
COc1cc(OC)c(OC)cc1/C=C/C(=O)/C=C(O)/C=C/c1cc(OC)c(OC)cc1OC	5.54	5.62				
COc1cc(/C=C/C(O)=C/C(=O)/C=C/c2ccc(CO)o2)ccc1O	5.14	5.05				
COc1ccc(/C=C/C(O)=C/C(=O)/C=C/c2ccc(OC)c(OC)c2OC)cc1OC	5.11	5.04				
COc1cc(/C=C/C=C/C(=O)/C=C(O)/C=C/C=C/c2ccc(O)c(OC)c2)ccc1O	5.36	4.97				
COc1ccc(/C=C/C(=O)/C=C(O)/C=C/c2ccc(OC)cc2OC)c(OC)c1	4.93				45	
COc1ccc(/C=C/C(=O)/C=C(O)/C=C/c2ccc(OC)c(OC)c2)cc1OC	5.89	5.96				
CCO/C(O)=C/C=C(C(=O)/C=C/c1ccc(OC)c(OC)c1)C(=O)/C=C/c1ccc(OC)c(OC)c1	6.70	6.00	6	40		
Cc1cc(/C=C/C(=O)/C=C(O)/C=C/c2ccc(O)c(C)c2)ccc1O	5.74					4.8
CCOC(=O)CC/C(C(=O)/C=C/c1ccc(OC)c(OC)c1)=C(O)\C=C\c1ccc(O)c(OC)c1	5.68	5.20				
COc1ccc(/C=C/C(=O)/C=C/c2ccc(OC)c(OC)c2)cc1OC	5.47	5.42				
COc1cc(/C=C/C(=O)/C=C(O)/C=C/c2ccc(OC)c(OC)c2)ccc1O	5.48	5.22				
